Consider eight molecules from PMC2865857 (Journal of molecular biology, 2010).

Where no end group is shown, it is not given here. [ ]: non-standard residue; d: D form. Lys(Me2) = CN(C)CCCC[C@H](N)C(=O)O

Broadly, the Kd is the free concentration of one partner at which half of the binding sites on the other are occupied at equilibrium, for simple one-to-one binding. Read a low Kd as a tighter complex.

Experiment [1] addresses T1, human 53BP1 tandem Tudor domain (Homo sapiens, UniProt Q12888). Briefly: Binding of peptides to the 53BP1 tandem Tudor domain by tryptophan fluorescence. The conditions noted are these: for decrease in binding affinity relative to p53K382me2: ratio of Kd values, 25°C (Fig. 2a, b; Fig. 3e). Put shortly: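 Synthetic Fmoc-made peptides were HPLC-purified. Intrinsic tryptophan fluorescence was measured at 25°C on 0.5 μM protein with increasing peptide, exciting at 295 nm and recording emission at 305–405 nm over three scans. Kd came from a nonlinear quadratic binding fit, averaged over three experiments ± SD.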

Experiment [2] addresses T1, human 53BP1 tandem Tudor domain. Briefly: other fluorescence titration.

`CSCC[C@H](NC(=O)[C@H](CC(C)C)NC(=O)[C@H](CCCCN(C)C)NC(=O)[C@H](CCCCN)NC(=O)[C@H](Cc1c[nH]cn1)NC(=O)[C@H](CCCNC(=N)N)NC(=O)[C@H](CO)NC(=O)[C@@H](N)[C@@H](C)O)C(=O)N[C@@H](Cc1ccccc1)C(=O)N[C@@H](CCCCN)C(=O)O` [p53K382me2] showed a Kd in experiment [1] of 0.9 µM.

With “p53K372me2: p53 peptide (367–377) dimethylated at Lys372 (SHLKS[Lys(Me2)]KGQST)”, the “decrease in binding affinity relative to p53K382me2” value in experiment [1] (tryptophan fluorescence) was 22 fold. Consider “p53K382me2L383A: p53K382me2 peptide (377–386) with Leu383 replaced (TSRHK[Lys(Me2)]AMFK)”, for which, in experiment [1] (tryptophan fluorescence, 25°C (Fig. 2a)), the “effect of residue replacement on the Kd relative to p53K382me2 (in words)” value was “virtually no effect”. For the molecule “unmodified p53 peptide: unmodified p53 peptide, residues 377–386 (TSRHKKLMFK; UniProt P04637 377-386, looked up, fragment)”, the “association of 53BP1 tandem Tudor domain with peptide (in words)” value in experiment [1] (Fig. 2a, measured by tryptophan fluorescence or Isothermal Titration Calorimetry) is “does not associate”. On to “p53K370me2: p53 peptide (366–375) dimethylated at Lys370 (SSHL[Lys(Me2)]SKKGQ)”, for which, in experiment [1] (tryptophan fluorescence), the “decrease in binding affinity relative to p53K382me2” value was found to be 22 fold. The same measure, in the same setting: the result for “p53H380AK382me2: p53K382me2 peptide (377–386) with His380 substituted with Ala (TSRAK[Lys(Me2)]LMFK)” reads 16 fold. “H4K20me2 peptide (15–23) (from UniProt P62805 16-24)”: in experiment [2], the Kd stood at 1.3 µM. On to “p53K381AK382me2: p53K382me2 peptide (377–386) with Lys381 substituted with Ala (TSRHA[Lys(Me2)]LMFK)”, for which the “decrease in binding affinity relative to p53K382me2” value in experiment [1] (tryptophan fluorescence) turned out to be 11 fold.
